Values after ≈ are worked out from the molar mass of the structure shown.
Columns and labels:
[1] = Dissociation constant, pKa of the compound
[2] = test system: Mycobacterium tuberculosis; experiment: Antibacterial activity against Mycobacterium tuberculosis H37Rv assessed as growth inhibition by two-fold serial dilution method; assay type: functional; conditions: for MIC: Mycobacterium tuberculosis, H37Rv
[3] = Retardation factor, Rm of the compound in acetone-water-silica gel layer; assay type: physicochemical; conditions: buffer
How it was run: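 Reversed-phase partition chromatography. The mobile phase was acetone–water; the stationary phase was a silica gel layer impregnated with a paraffin solution in n-hexane.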

[4] = Dissociation constant, pKa of the compound at 25 degC by spectrophotometric analysis; assay type: physicochemical
How it was run: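 Determined spectrophotometrically at 25 °C (±1). For the approximate value of the nitro-substituted pyridine, the Hammett acidity function (H0) was used.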

[5] = 1-octanol-phosphate buffer partition coefficient, log P of the compound at pH 7.4; assay type: physicochemical
[6] = test system: Mycobacterium tuberculosis; experiment: Antibacterial activity against Mycobacterium tuberculosis assessed as growth inhibition in presence of 16 uM nicotinic acid hydrazide; assay type: functional
[7] = test system: Mycobacterium tuberculosis; experiment: microbe, parasite or virus in culture
[8] = test system: Mycobacterium tuberculosis; experiment: Antibacterial activity against Mycobacterium tuberculosis assessed as growth inhibition; assay type: functional
How it was run: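 Liquid-culture serial dilution against M. tuberculosis H37Rv, with √2 dilution steps. The test medium had 0.7% protein content. MIC (μM) was taken as the average of at least two determinations. Isoniazid served as the standard in every experiment. Activity was expressed as 1/MIC.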

[9] = test system: Mycobacterium tuberculosis; experiment: Antibacterial activity against Mycobacterium tuberculosis using acidic culture media at pH 5.9 assessed as growth inhibition; assay type: functional
[10] = test system: Mycobacterium tuberculosis; experiment: Antibacterial activity against Mycobacterium tuberculosis assessed as growth inhibition at pH 7; assay type: functional

SMILES | pKa [1] | log(1/MIC) [2] | Rm [3] | other results
Fc1ccccn1 | 0.44 |  |  | 
CC(=O)Nc1ccccn1 | 4.09 |  |  | 
C=Cc1ccccn1 | 4.98 |  |  | 
CCCc1ccccn1 | 5.97 |  |  | 
CCc1ccccn1 | 5.97 |  |  | 
Cc1cc(C(=O)NN)ccn1 |  | -0.716 | 0.697 | 
CCc1cc(C(=O)NN)ccn1 |  | -1.324 | 0.862 | 
CCCc1cc(C(=O)NN)ccn1 |  | -1.742 | 1.168 | 
CC(C)Cc1cc(C(=O)NN)ccn1 |  | -2.653 | 1.366 | MIC [2]: 450 µM (≈ 87 µg/mL)
COc1cc(C(=O)NN)ccn1 |  | -2.185 | 0.783 | 
CCOc1cc(C(=O)NN)ccn1 |  | -2.655 | 0.954 | 
NNC(=O)c1ccnc(N)c1 |  | -1.161 | 0.32 | 
CC(=O)Nc1cc(C(=O)NN)ccn1 |  | -3.332 | 0.266 | 
CC(=O)NCc1cc(C(=O)NN)ccn1 |  | -2.386 | 0.34 | 
CCN(CC)c1cc(C(=O)NN)ccn1 |  | -2.856 | 1.383 | 
NNC(=O)c1ccnc(Cl)c1 |  | -2.593 | 0.63 | 
NNC(=O)c1ccnc(I)c1 |  | -2.404 | 0.931 | 

SMILES | pKa [1] | log(1/MIC) [2] | Rm [3] | other results
NNC(=O)c1ccnc([N+](=O)[O-])c1 |  | -2.569 | 0.577 | 
NNC(=O)c1ccnc(-c2ccccc2)c1 |  | -1.699 | 1.643 | 
NNC(=O)c1ccnc(Cc2ccccc2)c1 |  | -1.585 | 1.365 | 
C=Cc1cc(C(=O)NN)ccn1 |  | -1.544 | 1.02 | 
CC(=O)NCc1ccccn1 |  |  |  | pKa [4]: 4.23
c1ccc(Cc2ccccn2)cc1 | 5.13 |  |  | 
COc1ccccn1 | 3.06 |  |  | 
CCOc1ccccn1 |  |  |  | pKa [4]: 3.47
CCN(CC)c1ccccn1 |  |  |  | pKa [4]: 7.32
Brc1ccccn1 | 0.9 |  |  | 
NNC(=O)c1ccnc(F)c1 |  | -2.415 | 0.42 | MIC [2]: 260 µM (≈ 40.3 µg/mL)
NNC(=O)c1ccnc(Br)c1 |  | -2.79 | 0.866 | MIC [2]: 616 µM (≈ 133 µg/mL)
Nc1ccccn1 [2-AMINOPYRIDINE] | 6.71 |  |  | 
NNC(=O)c1ccncc1 [ISONIAZID] |  | -0.041 | 0.372 | logD [5]: -1.14; MIC [2]: 1.1 µM (≈ 0.151 µg/mL); MIC [6]: 1900 µM; MIC [7]: 0.5 µM (≈ 0.0686 µg/mL); MIC [8]: 1 µM (≈ 0.137 µg/mL)
O=C(O)c1ccncc1 [ISONICOTINIC ACID] | 4.84 |  |  | MIC [9]: 128 µM (≈ 15.8 µg/mL); MIC [10]: > 4000 µM
NNC(=O)c1cccnc1 [NICOTINIC ACID HYDRAZIDE] |  |  |  | MIC [8]: 1900 µM (≈ 261 µg/mL)

Source: ChEMBL document CHEMBL3272064, “Mode of action and quantitative structure-activity correlations of tuberculostatic drugs of the isonicotinic acid hydrazide type” (J Med Chem, 1976)
